# Bioassay records (PubChem)
# CRFBP-R2 block – CRF-BP/CRF-R2 complex antagonism; HEK293 CRF-R2/CRF-BP, CRF-induced calcium fluorescence; inhibition, % at 11.8 µM; actives 0.59% (n = 350,000); AID 588475;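 active = inhibition of the ligand-induced calcium signal above about 50% at the single tested concentration, limit read from the data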
# ANO1 block – mouse TMEM16A channel inhibition, primary screen; Q8BHY3; HEK293 TMEM16A/YFP iodide influx fluorescence, ionomycin; normalized B-score (activity score, 25-100; higher = stronger inhibition) at 10 µM; actives 1.2% (n = 310,000);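 active = ratio plate-corrected score three or more library SD toward inhibition, starting fluorescence score within five deviations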;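 note: score derived from kinetic fluorescence span divided by baseline fluorescence per well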
# TAAR1 agonist – human TAAR1 agonism; Q96RJ0; activation, % at 3 µM; actives 0.99% (n = 360,000); CHO RD-HGA16 TAAR1, Fluo-8 calcium fluorescence; vehicle wells 0%, saturating PEA agonist 100%;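 active = activation above the mean activation of all test compounds in the run plus 3 SD, cut at about 38% in these data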
# Target sequence (Q96RJ0 whole entry, looked up): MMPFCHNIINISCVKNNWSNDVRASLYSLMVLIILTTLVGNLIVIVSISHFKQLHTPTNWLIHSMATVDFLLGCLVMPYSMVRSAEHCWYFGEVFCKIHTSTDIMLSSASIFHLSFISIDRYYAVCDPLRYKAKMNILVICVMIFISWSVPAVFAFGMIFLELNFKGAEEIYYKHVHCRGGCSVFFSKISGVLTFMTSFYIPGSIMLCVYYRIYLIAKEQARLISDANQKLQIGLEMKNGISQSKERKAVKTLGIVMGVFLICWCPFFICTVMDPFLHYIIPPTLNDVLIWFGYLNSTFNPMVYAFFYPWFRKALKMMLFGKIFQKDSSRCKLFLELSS
#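 Assay system – CHO-derived RD-HGA16 cells with stable Gα16 and human TAAR1 · Compound dosing – one-point dosing at 3 µM (nominal) · Incubation – 17-24 h seeding, 75 min 37 °C dye, 30 min RT · Measured by – kinetic Fluo-8 calcium fluorescence · Control set – DMSO vehicle as 0%, PEA at EC100 as 100% · Repeats – single well for each compound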
# TAAR1 antag – antagonists of human TAAR1; Q96RJ0; CHO RD-HGA16 TAAR1, Fluo-8 calcium fluorescence, antagonist; inhibition, % at 3 µM; actives 1.5% (n = 360,000); AID 624466;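 active = inhibition above a per-plate cutoff, the mean inhibition of test compounds on that plate plus 3 SD, cut at about 49% in these data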;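 note: 0% = DMSO plus EC80 beta-PEA response and 100% = DMSO alone without agonist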
#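 Material: CHO RD-HGA16 cells bearing hTAAR1; compound dosing: one-point dosing, 3 µM nominal final; schedule: dye loading 75 min at 37 °C, then 30 min room temperature; measured by: calcium fluorescence with Fluo-8; control set: vehicle and agonist controls; replication: n of 1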
# CRFBP-R2 agonist – CRF-BP/CRF-R2 complex agonism | HEK293 CRF-R2/CRF-BP, calcium dye fluorescence (FLIPR); percent of saturating CRF peptide response | activation, % at 13.2 µM | actives 0.46% (n = 350,000);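 active = activation of at least 50%, plus an integration ratio under a set limit after plate pattern correction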;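 note: plate controls were neutral control wells without compound for no effect and CRF at EC100 for full effect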
# ANO1 activ – activates or potentiates the mouse TMEM16A chloride channel | Q8BHY3 | HEK293 TMEM16A/YFP-H148Q/I152L, iodide quench fluorescence; stronger effect = lower value | B-score at 10 µM | actives 0.3% (n = 340,000) | AID 623877;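 active = fluorescence-ratio B-score plate-corrected deviation score at least 3 library SD below zero, with starting fluorescence score within 5 deviations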;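 note: channel opened by trigger with iodide after compound preincubation; score built on the fluorescence ratio of max minus min over baseline; more negative score means more quench and so TMEM16A activation or potentiation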
# nonsel antag count – counter-screen for TAAR1 antagonists: nonselective antagonists | inhibition, % at 3 µM | actives 77% (n = 2,400) | shares compounds with TAAR1 antag | counterscreen cell line, calcium fluorescence, antagonist mode; in the data active = inhibition above about 22%;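 note: CHO-Ga16 host cells stimulated with ATP at an EC80 level; 0% = agonist EC80 plus vehicle and 100% = vehicle without agonist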
# TAAR1 antag conf – confirmation of human TAAR1 antagonists; shares compounds with TAAR1 antag; actives 40% (n = 2,400); TAAR1-expressing cells, fluorescence antagonist read-out; inhibition, % at 3 µM; in the data active = inhibition above about 49%;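 note: CHO-Ga16 host cells challenged with agonist PEA near its EC80; 0% = agonist at EC80 plus vehicle and 100% = vehicle with no agonist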
# Ga16 ag counter – nonselective Ga16 agonism, counter-screen. shares compounds with TAAR1 antag. Ga16-expressing cells, calcium fluorescence, agonist counterscreen. activation, % at 3 µM. actives 18% (n = 2,400); in the data active = activation above about 12%;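 note: 0% = vehicle wells and 100% = saturating stimulus response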
# TAAR1 ag counter – TAAR1 agonism, antagonist counter-screen. actives 2% (n = 2,400). shares compounds with TAAR1 antag. AID 651955. activation, % at 3 µM. hTAAR1 cell line, fluorescence activation, agonist mode; in the data active = activation above about 37%;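 note: CHO cells stably expressing TAAR1 with calcium dye readout; 0% = DMSO vehicle and 100% = full agonist response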
# Active calls of the source: *; i = inactive; nt = not tested or not shown. Rows were chosen to be rich in hits. Some 3.9% of all compounds tested hit in one or more screens of this group.
SMILES,CRFBP-R2 block,ANO1 block,TAAR1 agonist,TAAR1 antag,CRFBP-R2 agonist,ANO1 activ,nonsel antag count,TAAR1 antag conf,Ga16 ag counter,TAAR1 ag counter
Cc1ccc(C)c(NC(=S)N/N=C/C(C)c2ccccc2)c1 (stereo unspecified),-8,i,0,-9,0,i,nt,nt,nt,nt
C(COC1CC2CC1C1C2CC2OC21)OC1CC2CC1C1C2CC2OC21 (stereo unspecified),17,nt,1,7,-4,i,nt,nt,nt,nt
CC(=O)c1ccc(N2CCN(C(=O)c3ccc(NC4=NC5CS(=O)(=O)CC5S4)cc3)CC2)cc1 (stereo unspecified),-16,i,0,-18,0,i,nt,nt,nt,nt
CCN(c1ccccc1)S(=O)(=O)c1ccc(NC(=S)NC(=O)c2ccc(Br)o2)cc1,43,i,8,64*,1,i,33*,40,8,0
Oc1ccc(C[C@@H]2CNCCN2CCc2cc(C(F)(F)F)cc(C(F)(F)F)c2)cc1,-14,i,36,-7,7,i,nt,nt,nt,nt
COc1cc(-c2noc(C)c2/C=C/c2cccc([N+](=O)[O-])c2)cc(OC)c1OC,9,i,11,74*,1,i,28*,42,2,0
COc1ccc(NC(=O)c2ccc(S(=O)(=O)N3CC(C)CC(C)C3)cc2)cc1S(N)(=O)=O (stereo unspecified),-10,nt,0,-3,1,i,nt,nt,nt,nt
COc1ccc(Sc2ccc(-c3nc4cnccn4c3NC3CCCCC3)cc2OC)cc1,-1,nt,10,58*,2,i,29*,41,4,4
COc1ccccc1NC(=O)Nc1nc(CC(=O)Nc2cc(F)ccc2F)cs1,19,i,11,60*,2,i,34*,56*,10,11
CC(=O)c1ccc(OCC(=O)Nc2ccc3c(c2)CCC3)cc1,7,i,0,84*,1,i,1,-1,9,13
CCOC(=O)Cc1ccc(Nc2nc(NCc3cccs3)nc3ccsc23)cc1,nt,nt,6,76*,nt,nt,42*,45,5,-1
CCOC(=O)c1cccc(-n2cccc2/C=C2\NC(=O)N(CC(=O)O)C2=O)c1,6,nt,0,7,-2,i,nt,nt,nt,nt
O=C(c1c(O)c2ccccc2oc1=O)C1CCCCC1,4,i,-2,-4,1,i,nt,nt,nt,nt
Cc1nc2ccc(NC(=O)c3ccc(S(=O)(=O)N(C)c4ccccc4)cc3)cc2s1,-13,i,21,59*,9,i,33*,53*,11,6
COc1ccc(C(C(=O)NCC2CCCO2)N(Cc2cccs2)C(=O)c2snc(C(N)=O)c2N)cc1 (stereo unspecified),-7,i,19,59*,0,i,23*,58*,27*,12
CCOC(=O)C(=O)NCC(c1cccs1)S(=O)(=O)c1ccc(F)cc1 (stereo unspecified),0,i,0,-5,0,i,nt,nt,nt,nt
COc1ccc(CCNc2oc(COc3ccccc3F)nc2C#N)cc1,15,i,8,65*,0,i,29*,52*,6,2
COc1ccc(S(=O)(=O)Cc2ccc(C(=O)N3CCN(c4cccc(C)c4)C(C)C3)o2)cc1 (stereo unspecified),14,i,4,59*,0,i,31*,38,10,9
Fc1cc(F)cc(Nc2nc(Cl)nc(NC3CCCC3)n2)c1,-8,nt,16,56*,1,i,17,17,1,2
CC(=O)N1C[C@H]2CON(C)[C@H]2C[C@H]1c1ccc(-c2ccccc2)cc1,-6,nt,1,-5,-1,nt,nt,nt,nt,nt
COc1cc(NC(=O)c2cc3ccccc3cc2OC)ccc1NC(=O)c1cccs1,1,i,11,85*,3,i,23*,51*,9,8
C#CCOCCOCCOCCNc1nc(N2CCN(C(=O)[C@H](CCCN=C(N)N)n3cc(C(N)[C@@H](C)CC)nn3)CC2)nc(N2CCN(C(=O)[C@H](CCCCN)n3cc([C@@H](N)[C@H](C)CC)nn3)CC2)n1 (stereo partly specified),-5,nt,12,109*,1,i,6,10,9,1
CN(c1ccccc1)S(=O)(=O)c1cccc(NC(=O)Cn2cnc3ccccc3c2=O)c1,2,i,7,9,1,i,nt,nt,nt,nt
O=C(c1ccc(N2CCOCC2)c([N+](=O)[O-])c1)N1CCCC(C(F)(F)F)C1 (stereo unspecified),-2,i,3,-14,-1,i,nt,nt,nt,nt
CC(C)=CCC[C@](C)(OC1OC(COC2OCC(O)C(O)C2O)C(O)C(O)C1O)C1CC[C@]2(C)C1C(O)CC1[C@@]3(C)CCC(O[C@@H]4O[C@H](CO)C(O)C(O)C4O[C@@H]4OC(CO)C(O)C(O)C4O)C(C)(C)C3CC[C@]12C (stereo partly specified),-2,nt,5,12,-1,i,nt,nt,nt,nt
SMILES,CRFBP-R2 block,ANO1 block,TAAR1 agonist,TAAR1 antag,CRFBP-R2 agonist,ANO1 activ,nonsel antag count,TAAR1 antag conf,Ga16 ag counter,TAAR1 ag counter
O=C(C1=NN(c2ccccc2)C2C(=O)N(c3ccc(Cl)cc3)C(=O)C12)c1ccccc1 (stereo unspecified),-57,i,9,-11,48,i,nt,nt,nt,nt
COc1cccc(C(=O)Nc2c(C(N)=O)oc3ccccc23)c1,-2,i,12,56*,-4,i,24*,41,7,9
CC(C(=O)N1CCc2ccccc21)n1cnc2c1c(=O)n(C)c(=O)n2C (stereo unspecified),-2,nt,1,5,-1,i,nt,nt,nt,nt
O=C(/C=C/c1ccc([N+](=O)[O-])cc1)c1cccs1,-15,i,0,-22,-1,i,nt,nt,nt,nt
O=C(Nc1ccc(C(F)(F)F)cc1)c1cc(-c2cccnc2)nc2ccc(Br)cc12,-1,i,4,10,1,i,nt,nt,nt,nt
COc1cccc(C(=O)Nc2cccc(-c3nnc(-c4ccccc4)o3)c2)c1,-10,i,9,74*,1,i,23*,56*,7,10
Cn1c(=O)c2c(-c3ccccc3)n(-c3ccccc3O)cc2n(C)c1=O,-2,i,9,6,-2,i,nt,nt,nt,nt
